Source: ChEMBL document CHEMBL5321236, “Fluoro-labelled sp2-iminoglycolipids with immunomodulatory properties” (Eur J Med Chem, 2023)
Calls of active or inactive are those of the source. The rule behind the calls is not given here.

Assays:
HeLa [1] = experiment: Induction of apoptosis in human HeLa cells assessed as membrane blebbing at 20 uM measured upto 15 hrs by microscopy based analysis; type: functional, cell-based
Outline: (§1)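 HeLa and SW1573 seeded at 100,000 cells/dish. After 24 h, medium switched to phenol-red-free RPMI 1640 and 20 μM added. Label-free holotomographic 3D live imaging of a 236 × 236 μm field, 10–20 cells initially, every 3 min for 15 h. Average dry mass density measured per cell at each cycle; morphology scored against untreated cells.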

HBL-100 = experiment: Growth inhibition of human HBL-100 cells measured after 48 hrs by SRB colorimetric assay; type: functional
Outline: (§2)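 NCI-based protocol with sulforhodamine B read-out. Seeded 2500 (A549, HBL-100, HeLa, SW1573), 5000 (T-47D, WiDr, SW1573/P-gp) or 7000 (BJ-hTERT) cells/well. Exposed 48 h to serial decimal dilutions, 0.001–100 μM, from 40 mM DMSO stock. GI50 by NCI formulas; mean of three or more experiments ± SD.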

HeLa [2] = experiment: Induction of morphological changes in human HeLa cells assessed as formation of apoptotic bodies at 20 uM measured after 5 hrs by microscopy based analysis; type: functional, cell-based; outline: as §1
BV-2 [3] = experiment: Protection against LPS induced inflammation in mouse BV-2 cells assessed as decrease in IL1-beta mRNA expression at 10 uM incubated for 24 hrs with LPS stimulation by qRT-PCR analysis
BV-2 [4] = experiment: Antiinflammatory activity in mouse BV-2 cells assessed as reduction of LPS induced nitrites at 10 uM preincubated for 3 hrs followed by LPS stimulation and measured after 24 hrs by Griess method; type: functional, cell-based; details: time 27.0 hrs
Outline: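 Bv.2 microglia at 70% confluence, pre-treated 3 h at 10 μM in serum-free medium, then LPS 200 ng/mL for 24 h. Nitrite in the medium measured by Griess (1% sulphanilamide, 0.1% NEDA in acid), absorbance 548 nm, expressed as fold change over basal. n ≥ 4 independent experiments in triplicate, mean ± SEM.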

BV-2 [5] = experiment: Cytotoxicity against mouse BV-2 cells at 10 uM measured after 24 hr by crystal violet staining based analysis; type: toxicity, cell-based; details: bv-2, 24 h
Outline: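 Bv.2 cells grown to 70% confluence, exposed 24 h in serum-free medium to 0.1, 1.0, 10 and 25 μM. Fixed with 1% glutaraldehyde, stained with 0.1% crystal violet, dye released in 10% acetic acid, absorbance 590 nm. Mean ± SEM, n ≥ 3 independent experiments.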

[6] = target: Mitogen-activated protein kinase 14 (Mus musculus) (UniProt P47811); experiment: Inhibition of LPS-stimulated p38 alpha phosphorylation in mouse BV-2 cells at 10 uM measured after 30 mins by Western blot analysis; type: cell-based
Mitogen-activated protein kinase 14 (Mus musculus), sequence (P47811 whole entry): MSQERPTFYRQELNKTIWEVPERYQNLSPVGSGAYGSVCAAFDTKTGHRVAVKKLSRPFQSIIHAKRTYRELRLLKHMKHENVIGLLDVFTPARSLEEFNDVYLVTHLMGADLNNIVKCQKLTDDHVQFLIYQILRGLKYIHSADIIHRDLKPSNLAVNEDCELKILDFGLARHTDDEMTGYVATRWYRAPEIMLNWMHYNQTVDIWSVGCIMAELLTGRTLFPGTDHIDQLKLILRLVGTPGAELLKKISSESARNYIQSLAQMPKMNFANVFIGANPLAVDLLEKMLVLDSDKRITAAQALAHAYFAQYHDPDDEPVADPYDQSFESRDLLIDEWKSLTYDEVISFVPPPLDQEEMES
Outline: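 Bv.2 cells exposed with or without LPS for 15–90 min. Protein extracts run on SDS-PAGE, blotted to PVDF, probed with anti-phospho-p38α MAPK and anti-total p38α MAPK (1:1000), ECL detection. Quantified by densitometry, mean ± SEM, n = 3.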

[7] = Resistance factor, ratio of GI50 for growth inhibition of human SW1573 cells overexpressing P-glycoprotein measured after 48 hrs in absence of verapamil to GI50 for growth inhibition of human SW1573 cells measured after 48 hrs in absence of verapamil; type: functional
Outline: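 Resistance factor: GI50 in P-gp-overexpressing SW1573 divided by GI50 in parental SW1573, each from 48 h SRB growth-inhibition assay without verapamil. Values are means of three or more independent experiments.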

HeLa [8] = experiment: Induction of morphological changes in human HeLa cells assessed as membrane rupture at 20 uM measured after 12 hrs by imaging based analysis; type: functional, cell-based; outline: as §1
HeLa [9] = experiment: Induction of morphological changes in human HeLa cells assessed as decrease in cell volume at 20 uM measured after 5 hrs by microscopy based analysis; type: functional; outline: as §1
SW1573 [10] = experiment: Induction of apoptosis in human SW1573 cells assessed as membrane blebbing at 20 uM measured upto 15 hrs by microscopy based analysis; type: functional, cell-based; outline: as §1
HeLa [11] = experiment: Induction of morphological changes in human HeLa cells assessed as cell shrinkage at 20 uM measured after 5 hrs by microscopy based analysis; type: functional; outline: as §1
SW1573 [12] = experiment: Growth inhibition of human SW1573 cells overexpressing P-glycoprotein measured after 48 hrs in presence of verapamil by SRB colorimetric assay; type: functional
Outline: as §2, with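 “read-out. Cells grown in RPMI 1640 with 5% FBS and 1 mM glutamine at 37 °C, 5% CO₂.” for “read-out.”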

HeLa [13] = experiment: Growth inhibition of human HeLa cells measured after 48 hrs by SRB colorimetric assay; type: functional; outline: as §2
SW1573 [14] = experiment: Induction of morphological changes in human SW1573 cells assessed as cell shrinkage at 20 uM measured after 5 hrs by microscopy based analysis; type: functional; outline: as §1
HeLa [15] = experiment: Inhibition of colony formation in human HeLa cells assessed as reduction in number of colonies at GI50 concentration measured after 7 days by crystal violet staining based analysis; type: functional, cell-based; details: time 7.0 day
Outline: (§3)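 HeLa and SW1573 seeded at 400 cells/well, dosed next day at GI50/3 and GI50 for the given line. Exposed seven days, fixed in methanol, stained with 0.5% w/v crystal violet. Colonies counted by automatic image segmentation.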

SW1573 [16] = experiment: Growth inhibition of human SW1573 cells overexpressing P-glycoprotein measured after 48 hrs in absence of verapamil by SRB colorimetric assay; type: functional
Outline: as §2, with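 “read-out. Cells grown in RPMI 1640 with 5% FBS and 1 mM glutamine at 37 °C, 5% CO₂.” for “read-out.”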

SW1573 [17] = experiment: Growth inhibition of human SW1573 cells measured after 48 hrs in presence of verapamil by SRB colorimetric assay; type: functional
Outline: as §2, with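 “read-out. Cells grown in RPMI 1640 with 5% FBS and 1 mM glutamine at 37 °C, 5% CO₂.” for “read-out.”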

HeLa [18] = experiment: Induction of morphological changes in human HeLa cells assessed as increase in average dry mass density at 20 uM measured after 15 hrs by imaging based analysis; type: functional, cell-based; outline: as §1
SW1573 [19] = experiment: Growth inhibition of human SW1573 cells measured after 48 hrs in absence of verapamil by SRB colorimetric assay; type: functional
Outline: as §2, with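 “read-out. Cells grown in RPMI 1640 with 5% FBS and 1 mM glutamine at 37 °C, 5% CO₂.” for “read-out.”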

T47D = experiment: Growth inhibition of human T47D cells measured after 48 hrs by SRB colorimetric assay; type: functional; outline: as §2
BV-2 [20] = experiment: Antiinflammatory activity in mouse BV-2 cells assessed as restoration of […] expression level at 10 uM incubated for 24 hrs with LPS stimulation by qRT-PCR analysis; type: functional, cell-based
Outline: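 Bv.2 microglia stimulated with LPS 200 ng/mL with or without compound at 10 μM for 24 h. Arg1 mRNA measured by qRT-PCR, Actinb as housekeeping gene, 2^-ΔΔCT method, fold change relative to basal. n ≥ 4 independent experiments in triplicate.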

SW1573 [21] = experiment: Inhibition of colony formation in human SW1573 cells assessed as reduction in colony size at GI50 concentration measured after 7 days by crystal violet staining based analysis; type: functional, cell-based; details: time 7.0 day; outline: as §3
SW1573 [22] = experiment: Inhibition of colony formation in human SW1573 cells assessed as reduction in colony size at one third of GI50 concentration measured after 7 days by crystal violet staining based analysis; type: functional, cell-based; details: time 7.0 day; outline: as §3

**Q.** Which Activity (HeLa [1]) does the source give for `CCCCCCCCCCCCS(=O)(=O)[C@@H]1[C@H](F)[C@@H](O)[C@H](O)[C@H]2COC(=O)N21` here?
**A.** Its Activity is “Active”.

**Q.** And the GI50 (HBL-100)?
**A.** The GI50 was 19 µM.

**Q.** And the Activity (HeLa [2])?
**A.** Its Activity is “Active”.

**Q.** And the Activity (BV-2 [3])?
**A.** Its Activity is “Active”.

**Q.** And the Activity (BV-2 [4])?
**A.** The Activity was “Active”.

**Q.** And the Activity (BV-2 [5])?
**A.** Its Activity is “Non-Toxic”.

**Q.** What about the inhibition [6] of the same molecule?
**A.** Its inhibition is “inactive”.

**Q.** And the RatioGI50 [7]?
**A.** The RatioGI50 was 1.6.

**Q.** What about the Activity (HeLa [8]) of the same molecule?
**A.** Its Activity is “Active”.

**Q.** What about the Activity (HeLa [9]) of the same molecule?
**A.** The Activity was “Active”.

**Q.** And the Activity (SW1573 [10])?
**A.** Its Activity is “inactive”.

**Q.** And the Activity (HeLa [11])?
**A.** The Activity was “Active”.

**Q.** What about the GI50 (SW1573 [12]) of the same molecule?
**A.** The GI50 was 11 µM.

**Q.** What about the GI50 (HeLa [13]) of the same molecule?
**A.** The GI50 was 4.5 µM.

**Q.** And the Activity (SW1573 [14])?
**A.** Its Activity is “Active”.

**Q.** What about the inhibition (HeLa [15]) of the same molecule?
**A.** Its inhibition is “Active”.

**Q.** What about the GI50 (SW1573 [16]) of the same molecule?
**A.** The GI50 was 5.3 µM.

**Q.** What about the GI50 (SW1573 [17]) of the same molecule?
**A.** Its GI50 is 15 µM.

**Q.** And the Activity (HeLa [18])?
**A.** Its Activity is “Active”.

**Q.** What about the GI50 (SW1573 [19]) of the same molecule?
**A.** The GI50 was 3.3 µM.

**Q.** What about the GI50 (T47D) of the same molecule?
**A.** Its GI50 is 18 µM.

**Q.** And the Activity (BV-2 [20])?
**A.** The Activity was “Active”.

**Q.** What about the inhibition (SW1573 [21]) of the same molecule?
**A.** The inhibition was “Active”.

**Q.** What about the inhibition (SW1573 [22]) of the same molecule?
**A.** Its inhibition is “Active”.
